Experimental data taken from the array DNA melting data of Ke et al. (doi:10.1101/2024.01.08.574731).

Assays:
[1] = folding enthalpy; higher = less favourable; fluorescence melt of hairpins on a sequencing array, two-state fit; conditions: sodium 0.088 M
In short: (§1)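 Folding enthalpy and melting temperature come from bootstrapped two-state fits to Cy3 fluorescence of library hairpins carrying annealed Cy3 and quencher oligos on a sequenced MiSeq flow cell. Imaging was done in 50 mM Na-HEPES pH 8.0, 25 mM NaCl, stepping by 2.5 °C up to 60 °C, and signals were normalised to pre-quench Cy3 and to control constructs. Results of four replicates were combined by inverse variance, and fitted temperatures were raised by 9.35 °C to match UV melts.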

[2] = melting temperature; fluorescence melt of hairpins on a sequencing array, two-state fit, raised by 9.35 °C to match UV melts; conditions: sodium 0.088 M
In short: as §1

Sequence	folding enthalpy [1] [kcal/mol]	Tm [2] [°C]
GGTAGAGGAAACTTTACC ((((.((....)).))))	-24.9	34
GGTAGCCGAAAGGCGACC (((.(((....))).)))	-24.5	66.9
GGTAGCGAAAGCTAACC ((((((....))).)))	-18.7	53.8
GGTAGCGAAAGCTGTACC ((((((....)))..)))	-19.9	40.7
GGTAGCGAAAGCTTGACC ((((((....)))..)))	-13.9	35.7
GGTAGGAAACTACC (((((....)))))	-26.5	48.2
GGTAGGCGAAAGCCGACC (((.(((....))).)))	-18.6	65.4
GGTAGGGGAAACCCTATC (.(((((....))))).)	-24.4	44.3
GGTAGGGGAAACCTTGCC ((.(.((....)).).))	-20.2	34.7
GGTAGGGGAAACTCTGCC ((.((.(....).)).))	-22.9	35.1
GGTAGTCGAAAGACAACC (((.(((....))).)))	-25.2	51.3
GGTAGTGGAAACACTGTC (..((((....))))..)	-20.9	29.2
GGTAGTGGAAACATTACC ((((.((....)).))))	-34.3	41.6
GGTATCCGAAAGGAAACC (((.(((....))).)))	-31.9	48.8
GGTATCGAAAGATCCACC ((((((....)))..)))	-14.7	31.8
GGTATCGAAAGATGAACC ((((((....)))..)))	-15.4	27.9
GGTATCGAAAGATGCACC ((((((....)))..)))	-16.1	33.9
GGTATCGAAAGATGGACC ((((((....)))..)))	-15.2	28.9
GGTATGCGAAAGCAACC (((.(((....))))))	-14.5	47.7
GGTATGGGAAACCACACC (((.(((....))).)))	-27	38.6
GGTATGGGAAACCATATC (.(((((....))))).)	-24.1	39.7
GGTATGGGAAACCATGTC (..((((....))))..)	-13.5	27.4
GGTATTGAAAAATACC ((((((....))))))	-38.8	49

Sequence	folding enthalpy [1] [kcal/mol]	Tm [2] [°C]
GGTATTGGAAACAATACC (((((((....)))))))	-43.7	56.9
GGTATTGGAAACAATATC (.(((((....))))).)	-24.9	37.1
GGTCAAGCGAAAGCTACC (((..(((....))))))	-17.8	34.8
GGTCAAGGAAACCTGACC (((((.(....).)))))	-30.5	46.5
GGTCACCGAAAGGTAACC (((.(((....))).)))	-27.5	48.4
GGTCACGAAAGTGAGACC ((((((....)))..)))	-15.7	45.8
GGTCACGAAAGTGGTACC ((((((....)))..)))	-14.3	42.7
GGTCACGAAAGTGTCACC ((((((....)))..)))	-13.3	37.9
GGTCACGAAAGTGTGACC ((((((....)))..)))	-33.8	56.3
GGTCACGGAAACGTGGCC ((.((((....)))).))	-37.2	64.9
GGTCAGACGAAAGTCACC (((..(((....))))))	-14.6	30.5
GGTCAGCGAAAGCTTACC (((.(((....))).)))	-31.8	48.9
GGTCAGGGAAACTTGGCC ((.((.(....).)).))	-26.1	38.2
GGTCATCGAAAGATACC (((.(((....))))))	-24.2	38.4
GGTCATGGAAACACGACC ((((.((....)).))))	-37.1	43
GGTCATGGAAACATGGTC (..((((....))))..)	-17.6	32.7
GGTCCAGAAATGGACC ((((((....))))))	-46	64
GGTCCAGGAAACCGAACC (((.(.(....).).)))	-10	25.7
GGTCCCCGAAAGGGTACC (((.(((....))).)))	-24.1	53.3
GGTCCCGAAAGGGAAACC ((((((....)))..)))	-15.3	43.2
GGTCCCGAAAGGGATACC ((((((....)))..)))	-12.9	41.4
GGTCCCGAAAGGGCACC ((((((....))).)))	-16.6	53.5
GGTCCGTCGAAAGACACC (((..(((....))))))	-14.1	27.5
